ChEMBL document CHEMBL4028818, “Tricyclic 4,4-dimethyl-3,4-dihydrochromeno[3,4-d]imidazole derivatives as microsomal prostaglandin E2 synthase-1 (mPGES-1) inhibitors: SAR and in vivo efficacy in hyperalgesia pain model” (Bioorg Med Chem Lett, 2017)

Key:
Prostaglandin E synthase [1] = molecular target: T1, Prostaglandin E synthase (Homo sapiens, UniProt O14684); assay: Inhibition of recombinant human mPGES-1 expressed in CHO cells assessed as reduction in PGE2 formation using PGH2 a substrate preincubated for 10 mins followed by substrate addition measured after 1 min; assay type: cell-based
T1 sequence (O14684 whole entry): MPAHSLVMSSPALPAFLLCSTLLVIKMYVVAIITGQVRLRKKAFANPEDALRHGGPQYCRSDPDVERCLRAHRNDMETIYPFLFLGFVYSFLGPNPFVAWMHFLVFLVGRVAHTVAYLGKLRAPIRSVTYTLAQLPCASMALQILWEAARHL
Method in brief: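 mPGES-1 enzyme inhibition. % inhibition values are means of two experiments in duplicate. IC50 values were derived from graphs of at least two experiments in duplicate.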

Prostaglandin E synthase [2] = molecular target: T1, Prostaglandin E synthase; assay: Inhibition of mPGES-1 in human A549 cells assessed as decrease in IL1beta induced PGE2 release preincubated for 30 mins followed by IL-1beta addition after 16 to 20 hrs by HTRF method; assay type: cell-based
[3] = molecular target: Prostaglandin G/H synthase 1 (Homo sapiens, UniProt P23219); assay: Inhibition of COX1 in human U937 cells assessed as decrease in PGE2 release using arachidonic acid as substrate preincubated for 15 mins followed by arachidonic acid addition measured after 5 mins; assay type: cell-based
[4] = Metabolic stability in rat liver microsomes assessed as parent compound remaining at 1 uM after 60 mins in presence of NADPH by LC/MS/MS analysis; assay type: ADME, microsome; conditions: read-out: Stability
Method in brief: (§1)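 Compound at 1.0 µM was incubated with liver microsomes (1.0 mg/mL protein) at 37 °C for 60 min. Samples were analysed by LC/MS/MS as % parent remaining. Run in triplicate.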

[5] = Metabolic stability in Guinea pig liver microsomes assessed as parent compound remaining at 1 uM after 60 mins in presence of NADPH by LC/MS/MS analysis; assay type: ADME, Cavia porcellus, microsome; conditions: read-out: Stability; method in brief: as §1
CYP3A4 = CYP3A4 (Homo sapiens, UniProt P08684); assay: Inhibition of CYP3A4 in human liver microsomes at 10 uM measured after 20 mins in presence of NADPH by LC/MS/MS analysis relative to control; assay type: ADME
Method in brief: (§2)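 CYP isoforms 1A2, 2D6, 3A4, 2C9 and 2C19 were tested at 1 and 10 µM. Results are % inhibition compared with a no-inhibitor control, run in triplicate.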

[6] = Protein binding in human plasma at 10 uM after 5 to 10 mins by LC-MS/SM analsysis; assay type: ADME, cell-free; conditions: read-out: PPB
Method in brief: (§3)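 Plasma protein binding was measured by equilibrium dialysis at 10 µM compound.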

[7] = Protein binding in Guinea pig plasma at 10 uM after 5 to 10 mins by LC-MS/SM analysis; assay type: ADME, cell-free, Cavia porcellus; conditions: read-out: PPB; method in brief: as §3
[8] = Clearance in Sprague-Dawley rat at 5 mg/kg, iv administered as single bolus dose; assay type: ADME, organism-based; conditions: in vivo
Method in brief: (§4)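 Male Sprague-Dawley rats were dosed i.v. in a vehicle of 20% NMP + 20% ethanol + 60% PEG 200. T1/2, CL and Vz were derived. Values are mean ± SD, n = 3.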

[9] = Apparent volume of distribution in Sprague-Dawley rat at 5 mg/kg, iv administered as single bolus dose; assay type: ADME, organism-based; conditions: in vivo, read-out: Vz; method in brief: as §4
[10] = Cmax in Sprague-Dawley rat at 10 mg/kg, po; assay type: ADME, organism-based; set-up: dose 10 mg/kg, route oral; conditions: in vivo
Method in brief: (§5)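 Male Sprague-Dawley rats were dosed orally as a 0.5% methylcellulose suspension. Cmax, AUC0-24, Tmax, T1/2 and %F were determined. Values are mean ± SD, n = 3.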

[11] = Tmax in Sprague-Dawley rat at 10 mg/kg, po; assay type: ADME, organism-based; conditions: in vivo; method in brief: as §5
[12] = Oral bioavailability in Sprague-Dawley rat at 10 mg/kg; assay type: ADME, organism-based; conditions: in vivo; method in brief: as §5
Cytochrome P450 2C19 = Cytochrome P450 2C19 (Homo sapiens, UniProt P33261); assay: Inhibition of CYP2C19 in human liver microsomes at 1 uM measured after 40 mins in presence of NADPH by LC/MS/MS analysis; assay type: ADME; method in brief: as §2
CYP2C19 = CYP2C19 (Homo sapiens, UniProt P33261); assay: Inhibition of CYP2C19 in human liver microsomes at 10 uM measured after 40 mins in presence of NADPH by LC/MS/MS analysis relative to control; assay type: ADME; method in brief: as §2
Cytochrome P450 1A2 = molecular target: T2, Cytochrome P450 1A2 (Homo sapiens, UniProt P05177); assay: Inhibition of CYP1A2 in human liver microsomes at 1 uM measured after 20 mins in presence of NADPH by LC/MS/MS analysis; assay type: ADME; method in brief: as §2
T2 sequence (P05177 whole entry): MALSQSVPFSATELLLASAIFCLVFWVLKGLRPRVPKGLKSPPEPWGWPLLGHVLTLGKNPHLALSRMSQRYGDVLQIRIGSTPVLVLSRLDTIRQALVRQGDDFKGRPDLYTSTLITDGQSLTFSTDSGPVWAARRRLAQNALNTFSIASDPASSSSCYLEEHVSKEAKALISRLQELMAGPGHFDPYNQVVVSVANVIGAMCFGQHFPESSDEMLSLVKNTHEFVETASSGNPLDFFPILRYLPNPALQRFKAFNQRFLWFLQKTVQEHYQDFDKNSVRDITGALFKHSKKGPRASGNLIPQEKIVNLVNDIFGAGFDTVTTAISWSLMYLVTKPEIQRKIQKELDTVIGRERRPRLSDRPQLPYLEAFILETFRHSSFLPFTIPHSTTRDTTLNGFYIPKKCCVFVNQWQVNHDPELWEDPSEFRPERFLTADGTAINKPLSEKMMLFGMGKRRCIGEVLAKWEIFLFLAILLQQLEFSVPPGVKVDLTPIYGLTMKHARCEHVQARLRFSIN

Cytochrome P450 2D6 = Cytochrome P450 2D6 (Homo sapiens, UniProt P10635); assay: Inhibition of CYP2D6 in human liver microsomes at 1 uM measured after 20 mins in presence of NADPH by LC/MS/MS analysis; assay type: ADME; method in brief: as §2
Cytochrome P450 2C9 = Cytochrome P450 2C9 (Homo sapiens, UniProt P11712); assay: Inhibition of CYP2C9 in human liver microsomes at 1 uM measured after 20 mins in presence of NADPH by LC/MS/MS analysis; assay type: ADME; method in brief: as §2
Chain of Cytochrome P450 2C9 (P11712 whole entry): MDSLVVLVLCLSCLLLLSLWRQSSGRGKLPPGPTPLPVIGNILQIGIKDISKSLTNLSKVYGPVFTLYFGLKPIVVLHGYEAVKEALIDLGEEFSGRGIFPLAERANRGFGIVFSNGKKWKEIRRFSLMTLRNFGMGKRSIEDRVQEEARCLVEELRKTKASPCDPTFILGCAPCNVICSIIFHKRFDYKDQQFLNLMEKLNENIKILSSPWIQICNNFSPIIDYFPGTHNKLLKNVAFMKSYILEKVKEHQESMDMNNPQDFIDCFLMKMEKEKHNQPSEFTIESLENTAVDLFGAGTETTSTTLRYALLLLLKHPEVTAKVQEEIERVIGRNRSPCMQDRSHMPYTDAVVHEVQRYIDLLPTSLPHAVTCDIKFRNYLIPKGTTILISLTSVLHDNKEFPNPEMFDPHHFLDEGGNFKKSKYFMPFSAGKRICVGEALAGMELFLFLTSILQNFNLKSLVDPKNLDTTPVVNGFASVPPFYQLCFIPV

Chain of CYP3A4 (P08684 whole entry, canonical isoform): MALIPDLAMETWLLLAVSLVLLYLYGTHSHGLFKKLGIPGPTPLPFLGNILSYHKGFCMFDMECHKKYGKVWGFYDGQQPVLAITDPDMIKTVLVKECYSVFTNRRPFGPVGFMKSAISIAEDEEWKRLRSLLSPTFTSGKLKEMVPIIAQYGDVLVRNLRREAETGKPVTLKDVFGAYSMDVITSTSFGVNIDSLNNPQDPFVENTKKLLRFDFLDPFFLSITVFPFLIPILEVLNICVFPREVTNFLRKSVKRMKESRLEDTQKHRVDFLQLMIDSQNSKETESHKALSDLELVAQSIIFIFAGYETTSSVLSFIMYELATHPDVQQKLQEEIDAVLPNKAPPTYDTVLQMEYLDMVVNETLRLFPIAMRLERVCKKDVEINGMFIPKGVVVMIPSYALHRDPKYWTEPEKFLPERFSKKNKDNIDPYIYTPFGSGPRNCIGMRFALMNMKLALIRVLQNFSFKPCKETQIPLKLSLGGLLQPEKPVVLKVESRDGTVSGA
Chain of Prostaglandin G/H synthase 1 (P23219 whole entry): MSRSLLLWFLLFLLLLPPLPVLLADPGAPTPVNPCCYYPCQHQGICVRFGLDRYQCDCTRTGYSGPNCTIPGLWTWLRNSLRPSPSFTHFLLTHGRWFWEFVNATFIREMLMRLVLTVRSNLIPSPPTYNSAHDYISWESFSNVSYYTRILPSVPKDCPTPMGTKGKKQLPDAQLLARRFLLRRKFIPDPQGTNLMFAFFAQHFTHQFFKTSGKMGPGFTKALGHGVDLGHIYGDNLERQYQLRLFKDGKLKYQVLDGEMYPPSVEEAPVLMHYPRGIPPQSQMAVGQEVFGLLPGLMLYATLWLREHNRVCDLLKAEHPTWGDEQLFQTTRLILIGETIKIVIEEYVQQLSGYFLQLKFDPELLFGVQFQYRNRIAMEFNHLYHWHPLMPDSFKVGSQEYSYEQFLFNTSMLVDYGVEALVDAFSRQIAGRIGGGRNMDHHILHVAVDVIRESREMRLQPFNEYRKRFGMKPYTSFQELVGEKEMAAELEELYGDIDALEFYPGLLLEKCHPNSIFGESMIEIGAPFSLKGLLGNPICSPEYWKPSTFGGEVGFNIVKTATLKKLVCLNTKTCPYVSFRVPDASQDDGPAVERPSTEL
Chain of CYP2C19 (P33261 whole entry): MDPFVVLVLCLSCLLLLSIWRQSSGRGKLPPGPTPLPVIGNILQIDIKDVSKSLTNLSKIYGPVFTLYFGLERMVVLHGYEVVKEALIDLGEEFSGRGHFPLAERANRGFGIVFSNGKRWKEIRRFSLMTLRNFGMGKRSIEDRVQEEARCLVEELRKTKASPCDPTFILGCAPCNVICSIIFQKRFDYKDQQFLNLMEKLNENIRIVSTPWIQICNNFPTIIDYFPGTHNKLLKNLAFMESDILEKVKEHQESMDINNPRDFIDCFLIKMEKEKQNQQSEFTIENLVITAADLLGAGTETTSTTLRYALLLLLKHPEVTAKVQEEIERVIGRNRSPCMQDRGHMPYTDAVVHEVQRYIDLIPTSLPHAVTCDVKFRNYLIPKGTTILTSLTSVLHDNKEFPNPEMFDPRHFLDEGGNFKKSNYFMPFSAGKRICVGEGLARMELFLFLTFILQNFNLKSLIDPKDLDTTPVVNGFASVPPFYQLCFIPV
Chain of Cytochrome P450 2C19 (P33261 whole entry): as above
Chain of Cytochrome P450 2D6 (P10635 whole entry): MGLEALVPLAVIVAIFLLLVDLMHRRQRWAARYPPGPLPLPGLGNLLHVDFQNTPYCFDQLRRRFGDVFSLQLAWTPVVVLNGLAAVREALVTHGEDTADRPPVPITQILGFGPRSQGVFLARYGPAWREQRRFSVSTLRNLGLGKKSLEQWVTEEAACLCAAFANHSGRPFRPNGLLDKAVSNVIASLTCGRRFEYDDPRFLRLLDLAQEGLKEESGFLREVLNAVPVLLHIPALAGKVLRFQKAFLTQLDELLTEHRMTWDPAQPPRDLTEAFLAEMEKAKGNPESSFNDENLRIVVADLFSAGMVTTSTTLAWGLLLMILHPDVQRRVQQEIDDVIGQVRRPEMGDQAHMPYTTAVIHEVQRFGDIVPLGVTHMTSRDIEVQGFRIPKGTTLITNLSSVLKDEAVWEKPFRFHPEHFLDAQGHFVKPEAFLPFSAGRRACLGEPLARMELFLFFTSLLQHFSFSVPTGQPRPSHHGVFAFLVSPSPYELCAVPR

IC50 (Prostaglandin E synthase [1]) [µM] | IC50 (Prostaglandin E synthase [2]) [µM] | IC50 [3] [µM] | remaining at 1 h, 1 µM [4] [%] | remaining at 1 h, 1 µM [5] [%] | inhibition at 20 min, 10 µM (CYP3A4) [%] | fraction unbound at 10 µM [6] | fraction unbound at 10 µM [7] | clearance [8] [mL/min/kg] | Vd [9] [L/kg] | Cmax [10] [ng/mL] | Tmax [11] [h] | bioavailability [12] [%] | inhibition (INH) (Cytochrome P450 2C19) | inhibition at 40 min, 10 µM (CYP2C19) [%] | inhibition (INH) (Cytochrome P450 1A2) | inhibition (INH) (Cytochrome P450 2D6) | inhibition (INH) (Cytochrome P450 2C9) | SMILES
0.0569 | 0.84 | 6.75 | 83 | 80 | 8.4 | < 0.005 | < 0.005 | 3.63 | 3.11 | 826 | 4 | 33 | Not Active | 27.2 | Not Active | Not Active | Not Active | CC1(C)Oc2cc(-c3cccc(OC(F)(F)F)c3)ccc2-c2[nH]c(-c3c(F)cccc3Cl)nc21
0.0363 | 0.839 | 0.06 | 44 | 73 | 31 | < 0.045 | < 0.005 | 11.1 | 5.3 | 1180 | 4 | 85 | Not Active | 17 to 26 | Not Active | Not Active | Not Active | CC1(C)Oc2cc(C#Cc3cc(Cl)ccc3F)ccc2-c2[nH]c(-c3c(F)cccc3Cl)nc21
